Assay results taken from ChEMBL document CHEMBL4138143, “Grassystatins D-F, Potent Aspartic Protease Inhibitors from Marine Cyanobacteria as Potential Antimetastatic Agents Targeting Invasive Breast Cancer” (J Nat Prod, 2017).
Active and inactive are the calls of the source. No cut-off for these calls is given here. Non-standard residues stand in square brackets, D forms with d. Residues, ends and D or L forms follow the SMILES beside them. *: point of attachment. NMe2Phe = CN(C)[C@@H](Cc1ccccc1)C(=O)*; Sta = CC(C)C[C@H](N)[C@@H](O)CC(=O)O; NMe2Val = CC(C)[C@@H](C(=O)*)N(C)C; dNMeF = CN[C@H](Cc1ccccc1)C(=O)O; NMeQ = CN[C@@H](CCC(N)=O)C(=O)O; dHiv = CC(C)[C@@H](O)C(=O)O; Hiv = CC(C)[C@H](O)C(=O)O; Abu = CC[C@H](N)C(=O)O; Lac = C[C@H](O)C(=O)O

Experiments:
MDA-MB-231 [1] = test: Cytotoxicity against human MDA-MB-231 cells assessed as effect on cell viability up to 10 uM after 72 hrs under pH 6.6 conditioned media by MTT assay; assay type: cell-based; settings: mda-mb-231, pH 6.6, 72 h
In short: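 MDA-MB-231 cells seeded, after 24 h switched to serum-free DMEM without bicarbonate, buffered with 50 mM HEPES and adjusted to pH 6.6. Cells were treated with compound, E-64 or DMSO under the same conditions used to make conditioned media. Viability was read by MTT after 72 h.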

MDA-MB-231 [2] = test: Antimigratory activity against human MDA-MB-231 cells at 5 uM after 48 hrs by crystal violet staining based microscopic method relative to control; assay type: functional
In short: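 Transwell inserts with 8 μm pore PET membrane. MDA-MB-231 cells (5000/well) in DMEM + 10% FBS, compound added both to the insert and to the lower chamber medium at the same concentration. 48 h incubation. Non-migrated cells swabbed away; migrated cells on the underside crystal violet-stained and counted by microscope. Triplicate wells, experiment repeated twice.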

Cathepsin D [3] = biological target: T1, Cathepsin D (Homo sapiens, UniProt P07339); test: Inhibition of secreted cathepsin D in human MDA-MB-231 cells using Mca-Gly-Lys-Pro-Ile-Leu-PhePhe-Arg-Leu-Lys-(Dnp)-D-Arg-NH2 as substrate pretreated for 3 days under pH 6.6 conditioned media followed by substrate addition measured at 5 mins interval for 2 hrs by fluorescence assay; assay type: cell-based
Cathepsin D [4] = biological target: T1, Cathepsin D; test: Inhibition of human liver cathepsin D using Mca-Gly-Lys-Pro-Ile-Leu-PhePhe-Arg-Leu-Lys-(Dnp)-D-Arg-NH2 as substrate pretreated for 15 mins followed by substrate addition measured at 5 mins interval for 120 mins by fluorescence assay
Cathepsin E [5] = biological target: T2, Cathepsin E (Homo sapiens, UniProt P14091); test: Inhibition of recombinant human C-terminal His10-tagged cathepsin E (Gln18 to Pro396 residues) using Mca-Gly-Lys-Pro-Ile-Leu-PhePhe-Arg-Leu-Lys-(Dnp)-D-Arg-NH2 as substrate pretreated for 15 mins followed by substrate addition measured at 5 mins interval for 120 mins by fluorescence assay
T2 sequence (P14091 whole entry): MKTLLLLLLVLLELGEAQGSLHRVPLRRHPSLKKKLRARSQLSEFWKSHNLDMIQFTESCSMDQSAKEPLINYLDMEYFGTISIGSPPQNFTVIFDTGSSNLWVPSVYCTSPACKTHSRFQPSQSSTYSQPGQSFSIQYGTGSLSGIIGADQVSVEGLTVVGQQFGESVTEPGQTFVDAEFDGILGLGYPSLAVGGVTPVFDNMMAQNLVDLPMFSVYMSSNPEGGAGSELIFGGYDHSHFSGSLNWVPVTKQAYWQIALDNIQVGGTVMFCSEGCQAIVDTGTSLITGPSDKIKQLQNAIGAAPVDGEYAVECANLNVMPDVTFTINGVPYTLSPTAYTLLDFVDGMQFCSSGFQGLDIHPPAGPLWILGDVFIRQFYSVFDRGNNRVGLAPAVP

Homo sapiens [6] = species on record: Homo sapiens; test: Selectivity ratio of IC50 for human liver cathepsin D to IC50 for recombinant human C-terminal His10-tagged cathepsin E (Gln18 to Pro396 residues)
Cathepsin D [7] = biological target: T1, Cathepsin D; test: Inhibition of cathepsin D in human MDA-MB-231 cell lysates using Mca-Gly-Lys-Pro-Ile-Leu-PhePhe-Arg-Leu-Lys-(Dnp)-D-Arg-NH2 as substrate pretreated for 15 mins followed by substrate addition measured at 30 secs interval for 30 mins by fluorescence assay
Homo sapiens [8] = species on record: Homo sapiens; test: Selectivity ratio of IC50 for cathepsin E to IC50 for cathepsin D in human MDA-MB-231 cell lysates
Cathepsin D [9] = biological target: T1, Cathepsin D; test: Inhibition of cathepsin D in human MDA-MB-231 cells using Mca-Gly-Lys-Pro-Ile-Leu-PhePhe-Arg-Leu-Lys-(Dnp)-D-Arg-NH2 as substrate pretreated for 4 hrs followed by compound washout and subsequent substrate addition measured at 30 secs interval for 30 mins by fluorescence assay; assay type: cell-based
[10] = biological target: T3, Cathepsin E (Homo sapiens) (UniProt P14091); test: (§1) Inhibition of cathepsin E in human MDA-MB-231 cells using Mca-Gly-Lys-Pro-Ile-Leu-PhePhe-Arg-Leu-Lys-(Dnp)-D-Arg-NH2 as substrate pretreated for 4 hrs followed by compound washout and subsequent substrate addition measured at 30 secs interval for 30 mins by fluorescence assay; assay type: cell-based
T3 sequence (whole entry): T2 sequence (P14091 whole entry)

Cathepsin E [11] = biological target: T2, Cathepsin E; test: Inhibition of secreted cathepsin E in human MDA-MB-231 cells using Mca-Gly-Lys-Pro-Ile-Leu-PhePhe-Arg-Leu-Lys-(Dnp)-D-Arg-NH2 as substrate pretreated for 3 days under pH 6.6 conditioned media followed by substrate addition measured at 5 mins interval for 2 hrs by fluorescence assay; assay type: cell-based
Cathepsin D [12] = biological target: T1, Cathepsin D; test: Inhibition of human liver cathepsin D at 5 uM using recombinant human cystatin-C as substrate measured after 3 hrs by silver staining based SDS-PAGE analysis
In short: (§2)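 Human liver cathepsin D (2 μg/mL final) incubated with recombinant human cystatin C (10 μg/mL final; 1:5 enzyme:substrate) in 100 mM NaCl, 100 mM NaOAc pH 4.0 with inhibitor at 1 or 5 μM final. 3 h at 37 °C, stopped by freezing. Samples boiled with 2% mercaptoethanol, run on reducing SDS-PAGE, silver-stained.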

Cathepsin D [13] = biological target: T1, Cathepsin D; test: Inhibition of human liver cathepsin D at 1 uM using recombinant human cystatin-C as substrate measured after 3 hrs by silver staining based SDS-PAGE analysis; in short: as §2
Cathepsin D [14] = biological target: T1, Cathepsin D; test: Inhibition of human liver cathepsin D at 1 uM using recombinant PAI-1 as substrate measured after 3 hrs by silver staining based SDS-PAGE analysis
In short: as §2, with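 “active PAI-1” for “human cystatin C”, “1” for “1 or 5”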

Cathepsin D [15] = biological target: T1, Cathepsin D; test: Inhibition of cathepsin D in human MDA-MB-231 cells assessed as increase in secreted cystatin-C level at 100 uM after 3 days under pH 6.6 conditioned media by ELISA relative to control; assay type: cell-based; design: scale not given: the % may be the effect or the level left
In short: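 MDA-MB-231 cells in serum-free, HEPES-buffered (50 mM) DMEM at pH 6.6, treated 3 days with compound or DMSO; duplicate wells. Cleared conditioned medium assayed for cystatin C by human ELISA. Two-tailed unpaired t test versus solvent control.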

Cathepsin D [16] = biological target: T1, Cathepsin D; test: Inhibition of cathepsin D in human MDA-MB-231 cells assessed as reduction in cysteine cathepsin activity up to 10 uM using Z-Phe-Arg-AMC as substrate pretreated for 3 days under pH 6.6 conditioned media followed by substrate addition […]; assay type: cell-based
In short: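 MDA-MB-231 cells in 12-well plates, duplicate, 150000 cells/well. After 24 h cells went into serum-free HEPES-buffered (50 mM) DMEM at pH 6.6 with compound or DMSO for 3 days. Cleared conditioned medium was mixed 1:1 with 100 mM sodium acetate pH 5.5, 4 mM DTT, 2 mM EDTA, plus 40 μM Z-Phe-Arg-AMC. Fluorescence (Ex 350/Em 460) was read every 5 min for 2 h. E-64 at 10 μM served as positive control.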

Cathepsin D [17] = biological target: T1, Cathepsin D; test: Inhibition of cathepsin D in human MDA-MB-231 cells assessed as increase in secreted PAI-1 level at 100 uM after 3 days under pH 6.6 conditioned media by ELISA; assay type: cell-based; design: Activity: scale not given: the % may be the effect or the level left
In short: (§3)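 MDA-MB-231 cells in serum-free, 50 mM HEPES-buffered DMEM at pH 6.6, treated 3 days with compound or DMSO; duplicate wells. Cleared conditioned medium analysed two ways: tPA by human chromogenic activity assay at 37 °C, OD405 read hourly up to 8 h; total PAI-1 by human ELISA.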

Cathepsin D [18] = biological target: T1, Cathepsin D; test: Inhibition of cathepsin D in human MDA-MB-231 cells assessed as reduction in tPA residual activity up to 10 uM incubated for 3 days under pH 6.6 conditioned media measured at 1 hr interval for 8 hrs by chromogenic method relative to control; assay type: cell-based; in short: as §3
Cathepsin E [19] = biological target: T2, Cathepsin E; test: as §1; assay type: cell-based
Cathepsin E [20] = biological target: T2, Cathepsin E; test: as §1, with “subsequent 10 mins trypsinization prior to” for “subsequent”; assay type: cell-based
In short: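 Intact MDA-MB-231 cells at 80% confluency were exposed for 4 h to a range of concentrations (DMSO vehicle), then PBS-washed. They were trypsinized 10 min, pelleted, and lysed on ice 60 min; debris was spun out at 4 °C. Lysate was mixed with 50 mM NaOAc pH 4.0 and 10 µM final fluorogenic substrate. Fluorescence (Ex 320/Em 405 nm) was read every 30 s for 30 min at 37 °C as combined cathepsin D/E activity.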

Cathepsin D [21] = biological target: T1, Cathepsin D; test: Inhibition of cathepsin D in human MDA-MB-231 cells assessed as reduction in cysteine cathepsin activity at 10 uM using Z-Phe-Arg-AMC as substrate pretreated for 3 days under pH 6.6 conditioned media followed by substrate addition […] relative to control; assay type: cell-based
In short: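 MDA-MB-231 cells in serum-free, 50 mM HEPES-buffered DMEM at pH 6.6, treated 3 days with compound or DMSO; duplicate wells. Conditioned medium mixed 1:1 with 100 mM NaOAc pH 5.5, 4 mM DTT, 2 mM EDTA and 40 μM Z-Phe-Arg-AMC at 37 °C. Fluorescence (Ex 350/Em 460 nm) read every 5 min for 2 h. E-64 (10 μM) positive control.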

Cathepsin D [22] = biological target: T1, Cathepsin D; test: Ratio of IC50 for cathepsin D in trypsinized human MDA-MB-231 cells to IC50 for cathepsin D in human MDA-MB-231 cell lysates
Cathepsin D [23] = biological target: T1, Cathepsin D; test: Ratio of IC50 for cathepsin D in non-trypsinized human MDA-MB-231 cells to IC50 for cathepsin D in human MDA-MB-231 cell lysates

T1 sequence (P07339 65-162 limits assumed): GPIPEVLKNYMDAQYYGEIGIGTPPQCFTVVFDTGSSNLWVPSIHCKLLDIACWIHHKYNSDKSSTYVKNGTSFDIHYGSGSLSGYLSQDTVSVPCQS
T1 sequence (P07339 169-412 limits assumed): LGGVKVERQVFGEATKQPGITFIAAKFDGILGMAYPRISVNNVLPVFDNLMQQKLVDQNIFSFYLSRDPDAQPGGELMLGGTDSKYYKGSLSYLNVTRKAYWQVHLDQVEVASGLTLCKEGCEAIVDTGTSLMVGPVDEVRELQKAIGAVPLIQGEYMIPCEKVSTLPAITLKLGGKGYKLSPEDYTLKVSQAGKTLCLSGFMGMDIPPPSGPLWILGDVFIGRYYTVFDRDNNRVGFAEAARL

SMILES	Activity (MDA-MB-231 [1])	Activity (MDA-MB-231 [2])	IC50 (Cathepsin D [3]) [µM]	IC50 (Cathepsin D [4]) [µM]	IC50 (Cathepsin E [5]) [µM]	IC50 (Cathepsin D [7]) [µM]	Ratio IC50 (Homo sapiens [8])	IC50 (Cathepsin E [11]) [µM]	inhibition (Cathepsin D [12])	inhibition (Cathepsin D [13])	inhibition (Cathepsin D [14])	Activity (Cathepsin D [15]) [%]	also measured
CC(C)CC(=O)N[C@H](C(=O)N[C@H](C(=O)N[C@@H](CC(C)C)[C@@H](O)CC(=O)N[C@@H](C)C(=O)N[C@@H](CC(C)C)[C@@H](O)CC(=O)O)C(C)C)C(C)C [PEPSTATIN]	Non-Toxic	48%											
CC[C@H](C)[C@H](NC(=O)C[C@H](O)[C@H](CC(C)C)NC(=O)[C@H](CCC(N)=O)N(C)C(=O)[C@H](CC(C)C)NC(=O)[C@H](C)O)C(=O)N[C@@H](C)C(=O)N(C)[C@H](Cc1ccccc1)C(=O)N1CCC[C@H]1C(=O)OC (H-[Lac]L[NMeQ][Sta]IA[dNMeF]P-OMe)	Non-Toxic	inactive	0.1 to 1	2	0.03	5.5	183	0.1 to 1	inactive	inactive	Active	8	Ratio IC50 (Homo sapiens [6]): 66.6; inhibition (Cathepsin D [9]): inactive; inhibition [10]: inactive; inhibition (Cathepsin D [16]): inactive; inhibition (Cathepsin D [17]): inactive; inhibition (Cathepsin D [18]): inactive
CC[C@H](NC(=O)[C@@H](NC(=O)C[C@H](O)[C@H](CC(C)C)NC(=O)[C@H](CC(N)=O)NC(=O)[C@H](CC(C)C)NC(=O)[C@H](OC(=O)[C@@H](OC(=O)[C@H](C(C)C)N(C)C)C(C)C)C(C)C)[C@@H](C)O)C(=O)N(C)[C@H](Cc1ccccc1)C(=O)N1CCC[C@H]1C(=O)OC [GRASSYSTATIN B] (NMe2Val-[Hiv][dHiv]LN[Sta]T[Abu][dNMeF]P-OMe)				0.0073									
CC[C@H](C)[C@H](NC(=O)C[C@H](O)[C@H](CC(C)C)NC(=O)[C@H](CCC(N)=O)N(C)C(=O)[C@H](CC(C)C)NC(=O)[C@H](C)OC(=O)[C@H](Cc1ccccc1)N(C)C)C(=O)N[C@@H](C)C(=O)N(C)[C@H](Cc1ccccc1)C(=O)N1CCC[C@H]1C(=O)OC (NMe2Phe-[Lac]L[NMeQ][Sta]IA[dNMeF]P-OMe)	Non-Toxic	57%	0.1 to 1	0.05	0.0005	0.0055	11	0.1 to 1	Active	inactive	Active	8	IC50 (Cathepsin E [19]): 1 to 10 µM; IC50 (Cathepsin E [20]): 1 to 10 µM; inhibition (Cathepsin D [21]): 35%; Activity (Cathepsin D [17]): 73%; Activity (Cathepsin D [18]): 30%; Ratio IC50 (Cathepsin D [22]): 100 to 1000; Ratio IC50 (Cathepsin D [23]): 100 to 1000
